Reference: PubChem BioAssay AID504418 (Johns Hopkins Ion Channel Center, 2011)
Activity calls are given as the source filed them.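 How the source made its calls: active means compound raising or lowering KCNQ1 potassium channel current, with its KCNE1 partner, at some dose, giving a dose response curve; inactive means no effect at any dose or no curve.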

target: Potassium voltage-gated channel subfamily KQT member 1 (Homo sapiens) + Potassium voltage-gated channel subfamily E member 1 (Homo sapiens) (UniProt P15382+P51787); assay: activity at KCNQ1/E1 potassium channel – Tl flux, KCNQ1/E1-expressing cells, selectivity assay for KCNQ2 activator project, dose response (AID 504418); details: KCNQ1/KCNE1 expressing cells, FluxOR thallium flux; series mostly up to 30 µM
Procedure, shortened: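 Test system: CHO cell line expressing human KCNQ1/KCNE1 potassium channel; times: FluxOR dye loading 90 min, compound exposure 20 min, room temperature; measured by: FluxOR thallium-flux kinetic fluorescence; controls: vehicle wells with stimulus, blank wells without stimulus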

Potassium voltage-gated channel subfamily KQT member 1 (Homo sapiens) + Potassium voltage-gated channel subfamily E member 1 (Homo sapiens), sequence (O88943 whole entry, looked up): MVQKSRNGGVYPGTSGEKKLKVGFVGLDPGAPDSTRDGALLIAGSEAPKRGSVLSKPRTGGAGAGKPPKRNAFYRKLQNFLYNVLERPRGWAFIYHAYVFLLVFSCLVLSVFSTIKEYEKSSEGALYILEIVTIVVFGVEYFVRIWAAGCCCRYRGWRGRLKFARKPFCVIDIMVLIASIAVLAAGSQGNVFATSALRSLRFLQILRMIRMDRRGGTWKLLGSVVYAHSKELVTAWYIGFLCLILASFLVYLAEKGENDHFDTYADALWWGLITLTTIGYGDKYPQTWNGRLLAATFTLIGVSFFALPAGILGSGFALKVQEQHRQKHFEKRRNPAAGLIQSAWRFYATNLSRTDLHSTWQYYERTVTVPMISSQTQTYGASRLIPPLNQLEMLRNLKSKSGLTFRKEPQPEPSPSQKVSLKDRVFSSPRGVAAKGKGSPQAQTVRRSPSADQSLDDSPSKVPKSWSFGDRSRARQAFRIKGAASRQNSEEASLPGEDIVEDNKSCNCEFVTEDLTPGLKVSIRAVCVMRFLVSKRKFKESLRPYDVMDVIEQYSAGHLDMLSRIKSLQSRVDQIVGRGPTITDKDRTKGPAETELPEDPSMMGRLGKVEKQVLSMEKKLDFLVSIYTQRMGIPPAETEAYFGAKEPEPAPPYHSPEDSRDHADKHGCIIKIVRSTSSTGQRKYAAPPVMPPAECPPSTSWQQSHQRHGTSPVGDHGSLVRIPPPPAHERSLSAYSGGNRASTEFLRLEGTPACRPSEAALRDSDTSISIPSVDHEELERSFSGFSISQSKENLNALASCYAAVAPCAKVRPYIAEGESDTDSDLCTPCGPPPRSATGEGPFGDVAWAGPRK
Potassium voltage-gated channel subfamily KQT member 1 (Homo sapiens) + Potassium voltage-gated channel subfamily E member 1 (Homo sapiens), sequence (P51787 whole entry, looked up): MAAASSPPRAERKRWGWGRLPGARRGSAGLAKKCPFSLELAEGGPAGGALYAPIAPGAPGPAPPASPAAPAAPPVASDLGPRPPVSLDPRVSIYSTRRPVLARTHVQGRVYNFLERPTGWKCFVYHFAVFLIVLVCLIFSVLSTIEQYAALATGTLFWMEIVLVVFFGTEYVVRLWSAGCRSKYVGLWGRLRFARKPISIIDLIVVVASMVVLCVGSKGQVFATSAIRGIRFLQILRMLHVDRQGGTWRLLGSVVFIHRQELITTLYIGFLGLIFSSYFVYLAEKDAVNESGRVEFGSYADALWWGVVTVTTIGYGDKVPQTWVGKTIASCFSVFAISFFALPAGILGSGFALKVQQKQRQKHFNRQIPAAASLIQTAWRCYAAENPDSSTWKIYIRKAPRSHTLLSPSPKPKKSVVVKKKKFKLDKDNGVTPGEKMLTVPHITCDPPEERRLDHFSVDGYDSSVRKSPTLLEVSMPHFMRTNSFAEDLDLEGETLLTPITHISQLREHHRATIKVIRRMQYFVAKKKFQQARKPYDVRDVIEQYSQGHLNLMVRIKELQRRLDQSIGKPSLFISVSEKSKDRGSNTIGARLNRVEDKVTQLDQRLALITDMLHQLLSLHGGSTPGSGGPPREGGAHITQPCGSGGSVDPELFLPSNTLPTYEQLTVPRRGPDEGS

outcome, inactive:
Cc1ccc(C)c(NC(=O)C2CC3CCC2C3)c1 (stereo not given), Cc1cc(C)c(NC(=O)CC(C)(C)C)c(Cl)c1, Cc1cccc(C)c1NC(=O)C1CC2CCC1C2 (stereo not given), Cc1cc(C)c(NC(=O)C2CC3CCC2C3)c(C)c1 (stereo not given), CCCCC(=O)Nc1c(C)cc(C)cc1Cl
